In ChEMBL document CHEMBL2311366, “MMP inhibition by barbiturate homodimers” (Bioorg Med Chem Lett, 2013):
The source made the active and inactive calls. The rule behind the calls is not given here.

Key:
Collagenase 3 = Collagenase 3 (Homo sapiens, UniProt P45452); assay: Inhibition of human recombinant MMP-13 after 45 mins by fluorogenic assay
Summary of the method: (§1)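 Human recombinant enzymes in a fluorogenic activity assay. Test concentrations 0.01–10,000 nM, 45 min incubation. IC50 reported as mean SEM of at least three independent experiments.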

Neutrophil collagenase = Neutrophil collagenase (Homo sapiens, UniProt P22894); assay: Inhibition of human recombinant MMP-8 after 45 mins by fluorogenic assay; summary of the method: as §1
Chain of Neutrophil collagenase (P22894 whole entry): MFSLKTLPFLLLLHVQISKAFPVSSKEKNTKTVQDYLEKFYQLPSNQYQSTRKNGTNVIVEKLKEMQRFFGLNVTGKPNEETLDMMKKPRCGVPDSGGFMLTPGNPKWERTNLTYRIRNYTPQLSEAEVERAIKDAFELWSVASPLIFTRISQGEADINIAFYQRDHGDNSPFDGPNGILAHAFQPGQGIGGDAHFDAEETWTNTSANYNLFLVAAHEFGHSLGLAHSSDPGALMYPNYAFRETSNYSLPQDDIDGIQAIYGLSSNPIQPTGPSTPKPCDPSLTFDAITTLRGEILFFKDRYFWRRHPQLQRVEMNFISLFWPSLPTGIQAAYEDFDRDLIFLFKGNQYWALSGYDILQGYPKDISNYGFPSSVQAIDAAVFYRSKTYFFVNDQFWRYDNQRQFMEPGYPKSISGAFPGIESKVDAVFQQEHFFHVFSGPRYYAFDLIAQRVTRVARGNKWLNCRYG

[1] = molecular target: T1, Interstitial collagenase (Homo sapiens) (UniProt P03956); assay: Inhibition of human recombinant MMP-1 at 10 uM after 45 mins by fluorogenic assay
T1 sequence (whole entry): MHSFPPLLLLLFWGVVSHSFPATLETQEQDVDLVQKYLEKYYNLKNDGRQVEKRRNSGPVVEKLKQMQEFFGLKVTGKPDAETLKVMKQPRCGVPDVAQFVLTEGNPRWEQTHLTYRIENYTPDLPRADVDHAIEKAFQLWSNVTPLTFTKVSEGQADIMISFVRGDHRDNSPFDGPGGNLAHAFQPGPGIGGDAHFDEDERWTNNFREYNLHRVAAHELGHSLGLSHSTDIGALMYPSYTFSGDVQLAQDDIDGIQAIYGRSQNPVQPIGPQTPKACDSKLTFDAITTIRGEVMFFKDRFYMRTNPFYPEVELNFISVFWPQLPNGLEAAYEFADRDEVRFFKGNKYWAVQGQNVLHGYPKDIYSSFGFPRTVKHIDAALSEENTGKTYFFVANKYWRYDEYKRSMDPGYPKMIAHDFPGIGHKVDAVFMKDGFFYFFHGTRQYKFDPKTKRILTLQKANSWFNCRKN

[2] = Metabolic stability in human duodenal fluid assessed as compound remaining at 6 hrs; format: ADME; conditions: read-out: Stability
Summary of the method: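 Incubation at 37 °C in simulated human duodenal fluid. Remaining compound was measured by RP HPLC as a function of time.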

Compound | IC50 (Collagenase 3) [µM] | IC50 (Neutrophil collagenase) [µM] | inhibition [1] | remaining at 6 h [2] [%]
O=C1NC(=O)C(c2ccc(Oc3ccccc3)cc2)(N2CCCN(C(=O)CCC(=O)N3CCCN(C4(c5ccc(Oc6ccccc6)cc5)C(=O)NC(=O)NC4=O)CC3)CC2)C(=O)N1 | 0.011 | 0.044 | inactive | –
O=C1NC(=O)C(c2ccc(Oc3ccccc3)cc2)(N2CCCN(C(=O)CCCCCCCCCCCCCCC(=O)N3CCCN(C4(c5ccc(Oc6ccccc6)cc5)C(=O)NC(=O)NC4=O)CC3)CC2)C(=O)N1 | 0.134 | 0.282 | inactive | –
O=C1NC(=O)C(c2ccc(Oc3ccccc3)cc2)(N2CCCN(C(=O)CCCCCCCC(=O)N3CCCN(C4(c5ccc(Oc6ccccc6)cc5)C(=O)NC(=O)NC4=O)CC3)CC2)C(=O)N1 | 0.044 | 0.098 | inactive | –
O=C1NC(=O)C(c2ccc(Oc3ccccc3)cc2)(N2CCCN(C(=O)CCCCCC(=O)N3CCCN(C4(c5ccc(Oc6ccccc6)cc5)C(=O)NC(=O)NC4=O)CC3)CC2)C(=O)N1 | 0.648 | 0.117 | inactive | –
O=C1NC(=O)C(c2ccc(Oc3ccccc3)cc2)(N2CCCN(C(=O)CCCC(=O)N3CCCN(C4(c5ccc(Oc6ccccc6)cc5)C(=O)NC(=O)NC4=O)CC3)CC2)C(=O)N1 | 0.164 | 0.085 | inactive | > 50
O=C1NC(=O)C(c2ccc(Oc3ccccc3)cc2)(N2CCCN(C(=O)CCCCCCCCCCCCCCCCCCCCC(=O)N3CCCN(C4(c5ccc(Oc6ccccc6)cc5)C(=O)NC(=O)NC4=O)CC3)CC2)C(=O)N1 | 0.225 | 0.162 | inactive | –
O=C1NC(=O)C(c2ccc(Oc3ccccc3)cc2)(N2CCCN(C(=O)CCCCCCCCCCC(=O)N3CCCN(C4(c5ccc(Oc6ccccc6)cc5)C(=O)NC(=O)NC4=O)CC3)CC2)C(=O)N1 | 0.104 | 0.125 | inactive | –
O=C1NC(=O)C(c2ccc(Oc3ccccc3)cc2)(N2CCCN(C(=O)c3ccc(C(=O)N4CCCN(C5(c6ccc(Oc7ccccc7)cc6)C(=O)NC(=O)NC5=O)CC4)cc3)CC2)C(=O)N1 | 0.023 | 0.046 | inactive | –
O=C1NC(=O)C(c2ccc(Oc3ccccc3)cc2)(N2CCCN(C(=O)CCCCCCCCCCCCC(=O)N3CCCN(C4(c5ccc(Oc6ccccc6)cc5)C(=O)NC(=O)NC4=O)CC3)CC2)C(=O)N1 | 0.07 | 0.217 | inactive | –
O=C1NC(=O)C(c2ccc(Oc3ccccc3)cc2)(N2CCCN(C(=O)CCCCCCCCC(=O)N3CCCN(C4(c5ccc(Oc6ccccc6)cc5)C(=O)NC(=O)NC4=O)CC3)CC2)C(=O)N1 | 0.106 | 0.091 | inactive | –
O=C1NC(=O)C(c2ccc(Oc3ccccc3)cc2)(N2CCCN(C(=O)CCCCCCC(=O)N3CCCN(C4(c5ccc(Oc6ccccc6)cc5)C(=O)NC(=O)NC4=O)CC3)CC2)C(=O)N1 | 0.155 | 0.088 | inactive | –
O=C1NC(=O)C(c2ccc(Oc3ccccc3)cc2)(N2CCCN(C(=O)CCCCC(=O)N3CCCN(C4(c5ccc(Oc6ccccc6)cc5)C(=O)NC(=O)NC4=O)CC3)CC2)C(=O)N1 | 0.023 | 0.06 | inactive | –
CCCC(=O)N1CCCN(C2(c3ccc(Oc4ccccc4)cc3)C(=O)NC(=O)NC2=O)CC1 | – | – | inactive | –
CCCCCCCCCCCCCC(=O)N1CCCN(C2(c3ccc(Oc4ccccc4)cc3)C(=O)NC(=O)NC2=O)CC1 | – | – | inactive | –
